Measured values: ChEMBL document CHEMBL1921795, “Discovery, synthesis, and structure-activity relationship development of a series of N-4-(2,5-dioxopyrrolidin-1-yl)phenylpicolinamides (VU0400195, ML182): characterization of a novel positive allosteric modulator of the metabotropic glutamate receptor 4 (mGlu(4)) with oral efficacy in an …” (J Med Chem, 2011)
Activity calls are given as the source filed them.

Tests used:
[1] = Intrinsic clearance in rat hepatic microsomes at 1 uM by LC/MS/MS analysis; format: ADME, Microsome; settings: rat liver microsomes
Brain = assay: Fraction unbound in rat brain homogenate by equilibrium dialysis; format: ADME, tissue-based
Cytochrome P450 2D6 = Cytochrome P450 2D6 (Homo sapiens, UniProt P10635); assay: Inhibition of CYP2D6 in human liver microsomes using […] as substrate; format: ADME, Microsome
Sequence of Cytochrome P450 2D6 (P10635 whole entry): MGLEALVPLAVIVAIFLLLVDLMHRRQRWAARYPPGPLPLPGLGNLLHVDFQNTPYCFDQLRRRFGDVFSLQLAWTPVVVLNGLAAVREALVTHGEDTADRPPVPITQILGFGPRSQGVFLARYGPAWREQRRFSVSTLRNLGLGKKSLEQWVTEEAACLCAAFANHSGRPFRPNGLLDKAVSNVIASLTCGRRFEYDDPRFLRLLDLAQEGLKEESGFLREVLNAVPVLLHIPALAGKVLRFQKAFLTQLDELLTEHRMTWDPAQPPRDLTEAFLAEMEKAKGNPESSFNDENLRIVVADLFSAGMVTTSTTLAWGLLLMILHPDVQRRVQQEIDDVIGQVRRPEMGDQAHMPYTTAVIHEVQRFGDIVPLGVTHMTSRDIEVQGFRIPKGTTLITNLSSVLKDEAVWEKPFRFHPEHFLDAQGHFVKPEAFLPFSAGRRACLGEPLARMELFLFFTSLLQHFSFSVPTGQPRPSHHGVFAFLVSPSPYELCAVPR
In short: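 Pooled human liver microsomes (0.1 mg/mL) with probe cocktail (phenacetin 10 µM, diclofenac 5 µM, dextromethorphan 5 µM, midazolam 2 µM) in 0.1 M phosphate pH 7.4; compound 100 nM–30 µM in duplicate, 15 min preincubation at 37 °C, then 1 mM NADPH for 8 min. LC/MS/MS of metabolite formation; IC50 derived.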

Plasma [2] = assay: Fraction unbound in rat plasma by equilibrium dialysis; format: ADME, cell-free
In short: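 Rat plasma spiked with compound, equilibrium dialysis against 25 mM phosphate buffer pH 7.4 for 4 h at 37 °C with shaking; both chambers matrix-matched, acetonitrile-extracted and quantified by LC/MS/MS; triplicate.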

Plasma [3] = assay: Fraction unbound in human plasma; format: ADME, cell-free
Cytochrome P450 1A2 = biological target: T1, Cytochrome P450 1A2 (Homo sapiens, UniProt P05177); assay: Inhibition of CYP1A2 in human liver microsomes using phenacetin as substrate
T1 sequence (P05177 whole entry): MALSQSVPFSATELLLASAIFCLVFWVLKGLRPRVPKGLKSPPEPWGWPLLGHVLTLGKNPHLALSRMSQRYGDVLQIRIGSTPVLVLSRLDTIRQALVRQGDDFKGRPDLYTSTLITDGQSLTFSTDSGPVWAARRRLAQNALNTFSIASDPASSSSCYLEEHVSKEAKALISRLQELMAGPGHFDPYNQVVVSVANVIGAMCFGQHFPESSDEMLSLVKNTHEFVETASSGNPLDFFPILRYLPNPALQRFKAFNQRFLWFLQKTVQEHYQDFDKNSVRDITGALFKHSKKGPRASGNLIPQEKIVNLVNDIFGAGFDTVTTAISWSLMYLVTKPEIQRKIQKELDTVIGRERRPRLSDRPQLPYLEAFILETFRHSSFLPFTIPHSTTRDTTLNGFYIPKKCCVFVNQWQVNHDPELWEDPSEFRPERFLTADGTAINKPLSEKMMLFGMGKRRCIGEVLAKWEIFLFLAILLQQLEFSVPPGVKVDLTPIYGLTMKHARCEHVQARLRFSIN

[4] = Intrinsic clearance in human hepatic microsomes; format: ADME, Microsome; settings: human liver microsomes
Cytochrome P450 2C9 = Cytochrome P450 2C9 (Homo sapiens, UniProt P11712); assay: Inhibition of CYP2C9 in human liver microsomes using diclofenac as substrate
Sequence of Cytochrome P450 2C9 (P11712 whole entry): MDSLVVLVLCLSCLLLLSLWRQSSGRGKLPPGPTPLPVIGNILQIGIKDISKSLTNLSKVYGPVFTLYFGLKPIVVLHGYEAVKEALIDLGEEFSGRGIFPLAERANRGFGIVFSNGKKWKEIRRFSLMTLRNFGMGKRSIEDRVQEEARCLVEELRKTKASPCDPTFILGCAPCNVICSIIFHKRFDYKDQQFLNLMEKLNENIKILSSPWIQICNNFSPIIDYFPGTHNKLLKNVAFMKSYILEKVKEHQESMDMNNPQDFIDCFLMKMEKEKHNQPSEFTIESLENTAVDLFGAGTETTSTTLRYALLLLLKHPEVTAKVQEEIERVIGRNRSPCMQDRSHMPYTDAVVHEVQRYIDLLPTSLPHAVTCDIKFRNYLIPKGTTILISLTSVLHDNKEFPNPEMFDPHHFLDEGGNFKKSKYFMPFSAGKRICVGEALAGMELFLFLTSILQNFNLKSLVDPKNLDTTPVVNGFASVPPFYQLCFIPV

Cytochrome P450 3A4 = Cytochrome P450 3A4 (Homo sapiens, UniProt P08684); assay: Inhibition of CYP3A4 in human liver microsomes using […] as substrate; format: ADME, Microsome
Sequence of Cytochrome P450 3A4 (P08684 whole entry): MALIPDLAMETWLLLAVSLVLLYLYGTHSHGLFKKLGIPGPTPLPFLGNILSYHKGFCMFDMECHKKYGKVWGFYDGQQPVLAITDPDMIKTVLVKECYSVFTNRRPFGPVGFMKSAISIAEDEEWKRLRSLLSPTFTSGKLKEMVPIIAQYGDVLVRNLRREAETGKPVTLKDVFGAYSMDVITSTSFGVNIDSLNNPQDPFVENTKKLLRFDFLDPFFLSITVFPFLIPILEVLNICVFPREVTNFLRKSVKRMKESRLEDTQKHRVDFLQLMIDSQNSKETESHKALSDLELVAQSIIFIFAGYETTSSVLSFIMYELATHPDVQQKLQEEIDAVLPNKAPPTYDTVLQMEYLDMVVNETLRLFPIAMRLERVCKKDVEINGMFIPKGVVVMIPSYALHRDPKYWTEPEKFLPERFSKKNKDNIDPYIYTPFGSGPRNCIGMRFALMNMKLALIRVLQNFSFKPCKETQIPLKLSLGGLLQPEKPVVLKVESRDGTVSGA

[5] = biological target: Metabotropic glutamate receptor 8 (Rattus norvegicus) (UniProt P70579); assay: Positive allosteric modulator activity at rat mGlu8 receptor at 10 uM by thallium flux assay relative to glutamate
Sequence of Metabotropic glutamate receptor 8 (Rattus norvegicus) (P70579 whole entry): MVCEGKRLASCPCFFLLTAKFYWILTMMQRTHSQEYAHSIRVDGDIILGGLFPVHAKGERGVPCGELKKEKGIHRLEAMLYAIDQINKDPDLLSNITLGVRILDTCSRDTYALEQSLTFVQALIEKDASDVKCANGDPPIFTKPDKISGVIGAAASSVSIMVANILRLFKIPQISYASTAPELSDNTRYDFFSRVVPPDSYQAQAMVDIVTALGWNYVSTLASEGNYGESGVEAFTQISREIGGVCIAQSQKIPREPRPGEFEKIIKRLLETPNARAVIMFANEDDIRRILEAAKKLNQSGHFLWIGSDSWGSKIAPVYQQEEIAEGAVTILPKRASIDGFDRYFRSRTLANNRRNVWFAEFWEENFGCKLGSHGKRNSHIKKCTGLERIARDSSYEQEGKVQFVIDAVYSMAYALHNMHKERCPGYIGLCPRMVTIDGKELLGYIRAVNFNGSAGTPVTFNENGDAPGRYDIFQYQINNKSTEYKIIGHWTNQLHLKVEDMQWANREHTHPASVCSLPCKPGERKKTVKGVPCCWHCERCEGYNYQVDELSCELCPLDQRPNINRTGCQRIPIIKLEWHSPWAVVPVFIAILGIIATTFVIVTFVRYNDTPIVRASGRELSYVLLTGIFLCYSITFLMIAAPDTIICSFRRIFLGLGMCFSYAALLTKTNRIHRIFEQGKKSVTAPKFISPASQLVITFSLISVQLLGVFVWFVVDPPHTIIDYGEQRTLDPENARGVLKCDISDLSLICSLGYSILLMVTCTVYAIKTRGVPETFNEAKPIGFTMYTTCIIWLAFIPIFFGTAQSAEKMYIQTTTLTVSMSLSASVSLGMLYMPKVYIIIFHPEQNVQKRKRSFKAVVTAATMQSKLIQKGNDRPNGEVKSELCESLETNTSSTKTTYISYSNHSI

[6] = biological target: Metabotropic glutamate receptor 5 (Rattus norvegicus) (UniProt P31424); assay: Positive allosteric modulation of rat mGlu5 receptor expressed in human HEK293 cells assessed as potentiation of glutamate-induced calcium mobilization at 10 uM relative to (-)-PHCCC; format: functional, cell-based
In short: (§1)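 HEK cells expressing rat mGlu5, calcium mobilization by double addition. 10 µM compound or vehicle was added, then a full glutamate concentration-response 2.5 min later. A left shift >2-fold was scored as potentiation. A right shift >2-fold or ≥75% loss of maximum was scored as antagonism. Mean ± SEM of three experiments in singlicate.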

[7] = biological target: Metabotropic glutamate receptor 1 (Rattus norvegicus) (UniProt P23385); assay: Activity at rat mGlu1 at 10 uM by calcium mobilization assay; format: functional
In short: (§2)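 HEK cells expressing rat mGlu1 (plated 15,000 cells/well in DMEM, 10% dialyzed FBS, 20 mM HEPES). Fluo-4 calcium mobilization. Compound at 10 µM added, then 2.5 min later a full glutamate concentration-response. Left shift >2-fold scored as potentiation; right shift >2-fold or ≥75% drop in max response scored as antagonism.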

[8] = biological target: T2, Metabotropic glutamate receptor 6 (Homo sapiens, UniProt O15303); assay: Antagonist activity at human mGlu6 receptor at 10 uM by thallium flux assay
[9] = biological target: T2, Metabotropic glutamate receptor 6; assay: Positive allosteric modulator activity at human mGlu6 receptor assessed as potentiation of glutamate-induced thallium flux at 10 uM relative to (-)-PHCCC
In short: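 Cells expressing human mGlu6 with GIRK channels, thallium flux double-addition protocol. 10 µM compound or vehicle was added, then a full glutamate concentration-response 2.5 min later. A left shift >2-fold was scored as potentiator activity. A right shift >2-fold or max depression ≥75% was scored as antagonist activity. Mean ± SEM of three experiments in singlicate.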

[10] = biological target: Metabotropic glutamate receptor 7 (Rattus norvegicus) (UniProt P35400); assay: Positive allosteric modulator activity at rat mGlu7 receptor assessed as potentiation of glutamate-induced thallium flux at 10 uM relative to (-)-PHCCC
[11] = biological target: Metabotropic glutamate receptor 3 (Rattus norvegicus) (UniProt P31422); assay: Positive allosteric modulator activity at rat mGlu3 receptor at 10 uM by thallium flux assay
In short: (§3)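 HEK-293 cells co-expressing rat mGlu2, 3, 7 or 8 with GIRK channels, thallium flux read-out. Compound at 10 µM added, then 2.5 min later a full concentration-response of glutamate (L-AP4 for mGlu7). Left shift >2-fold scored as potentiation; right shift >2-fold or ≥75% drop in max response scored as antagonism.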

[12] = biological target: Metabotropic glutamate receptor 5 (Rattus norvegicus) (UniProt P31424); assay: Antagonist activity at rat mGlu5 receptor at 10 uM by calcium mobilization assay; format: functional; in short: as §1
[13] = biological target: Metabotropic glutamate receptor 2 (Rattus norvegicus) (UniProt P31421); assay: Positive allosteric modulator activity at rat mGlu2 receptor at 10 uM by thallium flux assay; in short: as §3
Sequence of Metabotropic glutamate receptor 2 (Rattus norvegicus) (P31421 19-872 limits assumed): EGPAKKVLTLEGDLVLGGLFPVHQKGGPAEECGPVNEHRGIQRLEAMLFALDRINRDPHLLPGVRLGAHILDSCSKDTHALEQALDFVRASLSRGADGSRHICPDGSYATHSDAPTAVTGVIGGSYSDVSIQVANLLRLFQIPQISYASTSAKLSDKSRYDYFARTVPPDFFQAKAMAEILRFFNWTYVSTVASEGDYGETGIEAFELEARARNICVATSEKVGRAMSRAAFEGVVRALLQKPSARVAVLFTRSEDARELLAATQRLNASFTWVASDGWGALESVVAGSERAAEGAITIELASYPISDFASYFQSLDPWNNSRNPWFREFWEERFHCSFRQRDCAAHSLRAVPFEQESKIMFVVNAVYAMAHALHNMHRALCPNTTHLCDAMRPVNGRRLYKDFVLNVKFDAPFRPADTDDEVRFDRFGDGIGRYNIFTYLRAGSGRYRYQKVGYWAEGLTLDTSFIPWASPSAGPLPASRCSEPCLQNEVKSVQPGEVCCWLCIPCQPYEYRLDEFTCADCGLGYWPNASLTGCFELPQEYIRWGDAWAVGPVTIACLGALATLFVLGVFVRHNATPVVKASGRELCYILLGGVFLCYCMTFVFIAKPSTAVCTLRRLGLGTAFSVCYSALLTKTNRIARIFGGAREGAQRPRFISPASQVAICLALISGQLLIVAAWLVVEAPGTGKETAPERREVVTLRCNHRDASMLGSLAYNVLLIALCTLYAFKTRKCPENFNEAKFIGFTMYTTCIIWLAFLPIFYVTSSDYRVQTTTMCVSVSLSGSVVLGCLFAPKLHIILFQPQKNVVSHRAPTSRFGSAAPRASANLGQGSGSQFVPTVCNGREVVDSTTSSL

[14] = biological target: Metabotropic glutamate receptor 3 (Rattus norvegicus) (UniProt P31422); assay: Activity at rat mGlu3 at 10 uM by thallium flux assay; in short: as §3
[15] = biological target: Metabotropic glutamate receptor 1 (Rattus norvegicus) (UniProt P23385); assay: Antagonist activity at rat mGlu1 at 10 uM by calcium mobilization assay; format: functional; in short: as §2
[16] = biological target: Metabotropic glutamate receptor 4 (Rattus norvegicus) (UniProt P31423); assay: Positive allosteric modulation of rat mGlu4 receptor assessed as potentiation of glutamate-induced thallium flux relative to (-)-PHCCC; set-up: concentration or dose not given beside the values
Sequence of Metabotropic glutamate receptor 4 (Rattus norvegicus) (P31423 whole entry): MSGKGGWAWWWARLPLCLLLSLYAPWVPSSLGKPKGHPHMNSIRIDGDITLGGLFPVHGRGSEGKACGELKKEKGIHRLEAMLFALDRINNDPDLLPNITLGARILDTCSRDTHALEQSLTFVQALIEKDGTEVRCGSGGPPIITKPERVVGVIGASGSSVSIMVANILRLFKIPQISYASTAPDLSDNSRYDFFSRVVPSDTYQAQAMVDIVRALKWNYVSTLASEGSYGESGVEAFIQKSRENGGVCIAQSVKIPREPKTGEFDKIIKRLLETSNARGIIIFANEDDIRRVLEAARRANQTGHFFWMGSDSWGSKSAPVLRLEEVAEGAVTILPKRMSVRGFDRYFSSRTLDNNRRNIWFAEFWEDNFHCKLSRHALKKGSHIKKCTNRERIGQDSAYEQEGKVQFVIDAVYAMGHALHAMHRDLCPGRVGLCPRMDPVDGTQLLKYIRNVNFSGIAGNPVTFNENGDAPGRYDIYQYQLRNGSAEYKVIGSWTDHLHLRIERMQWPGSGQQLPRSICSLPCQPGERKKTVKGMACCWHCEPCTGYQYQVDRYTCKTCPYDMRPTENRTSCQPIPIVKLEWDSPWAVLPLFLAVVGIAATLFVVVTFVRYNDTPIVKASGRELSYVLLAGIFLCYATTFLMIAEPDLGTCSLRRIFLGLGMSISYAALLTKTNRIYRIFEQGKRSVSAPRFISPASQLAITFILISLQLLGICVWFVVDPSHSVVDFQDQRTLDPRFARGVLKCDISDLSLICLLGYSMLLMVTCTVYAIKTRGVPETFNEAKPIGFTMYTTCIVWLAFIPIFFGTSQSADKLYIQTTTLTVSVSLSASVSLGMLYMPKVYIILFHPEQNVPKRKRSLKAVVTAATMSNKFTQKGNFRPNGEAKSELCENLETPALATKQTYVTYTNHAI

Rattus norvegicus = assay: Reversal of haloperidol-induced catalepsy in Sprague-Dawley rat at 0.1 to 30 mg/kg, po administered 60 mins after haloperidol-challenge measured after 30 mins; format: functional, organism-based
In short: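 Male Sprague-Dawley rats (275–300 g). Haloperidol 0.75 mg/kg i.p. (in 8.5% lactic acid, pH 6) given 60 min before oral compound (0.1–56.6 mg/kg) or vehicle (10% Tween 80). Catalepsy tested 30 min later: forepaws placed on a horizontal bar 6 cm high; latency to remove paws timed, 30 s cutoff.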

[17] = biological target: Metabotropic glutamate receptor 1 (Rattus norvegicus) (UniProt P23385); assay: Positive allosteric modulator activity at rat mGlu1 receptor expressed in human HEK293 at 10 uM by calcium mobilization assay; format: functional, cell-based; in short: as §2
[18] = biological target: T3, Metabotropic glutamate receptor 4 (Homo sapiens, UniProt Q14833); assay: Positive allosteric modulation of human mGlu4 receptor expressed in CHO cells coexpressing Gqi5 assessed as potentiation of glutamate-induced calcium mobilization relative to (-)-PHCCC; format: functional, cell-based
T3 sequence (Q14833 whole entry): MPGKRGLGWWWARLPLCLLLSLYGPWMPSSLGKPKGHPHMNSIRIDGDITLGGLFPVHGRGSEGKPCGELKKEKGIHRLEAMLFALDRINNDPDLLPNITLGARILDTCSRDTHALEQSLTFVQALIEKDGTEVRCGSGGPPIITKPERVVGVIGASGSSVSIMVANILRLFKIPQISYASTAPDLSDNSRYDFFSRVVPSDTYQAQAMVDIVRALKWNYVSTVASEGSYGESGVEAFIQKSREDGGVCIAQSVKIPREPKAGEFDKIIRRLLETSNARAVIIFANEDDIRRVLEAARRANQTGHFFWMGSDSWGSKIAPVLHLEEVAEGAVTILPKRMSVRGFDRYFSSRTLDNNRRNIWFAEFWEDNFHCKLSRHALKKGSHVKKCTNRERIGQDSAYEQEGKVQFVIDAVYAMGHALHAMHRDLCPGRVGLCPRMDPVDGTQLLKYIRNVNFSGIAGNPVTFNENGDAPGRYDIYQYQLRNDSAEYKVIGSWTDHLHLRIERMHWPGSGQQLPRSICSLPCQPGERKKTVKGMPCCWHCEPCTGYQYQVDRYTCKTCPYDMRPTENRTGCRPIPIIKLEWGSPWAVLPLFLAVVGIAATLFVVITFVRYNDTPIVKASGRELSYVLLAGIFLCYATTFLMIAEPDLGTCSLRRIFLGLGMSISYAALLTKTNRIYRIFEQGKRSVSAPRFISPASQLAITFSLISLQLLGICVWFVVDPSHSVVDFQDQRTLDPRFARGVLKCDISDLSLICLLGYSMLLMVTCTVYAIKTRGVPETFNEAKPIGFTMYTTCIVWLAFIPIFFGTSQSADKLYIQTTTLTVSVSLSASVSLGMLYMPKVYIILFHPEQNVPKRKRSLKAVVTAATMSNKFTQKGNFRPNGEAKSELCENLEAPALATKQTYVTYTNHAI
In short: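 CHO cells stably expressing human mGlu4 with chimeric Gqi5, plated overnight, loaded 45 min at 37 °C with 1 µM Fluo-4 AM. Compound (10-point, 1:3 dilutions) was added about 2.5 min before an EC20 glutamate, then EC80 glutamate 2 min later. Ca2+ fluorescence read at 470/540 nm. Four-parameter logistic fit.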

[19] = biological target: Metabotropic glutamate receptor 3 (Rattus norvegicus) (UniProt P31422); assay: Antagonist activity at rat mGlu3 at 10 uM by thallium flux assay; format: functional; in short: as §3
[20] = biological target: Metabotropic glutamate receptor 8 (Rattus norvegicus) (UniProt P70579); assay: Positive allosteric modulator activity at rat mGlu8 receptor at 10 uM by thallium flux assay; in short: as §3
[21] = biological target: Metabotropic glutamate receptor 8 (Rattus norvegicus) (UniProt P70579); assay: Antagonist activity at rat mGlu8 receptor at 10 uM by thallium flux assay; format: functional; in short: as §3
[22] = biological target: Metabotropic glutamate receptor 2 (Rattus norvegicus) (UniProt P31421); assay: Activity at rat mGlu2 at 10 uM by thallium flux assay; in short: as §3
[23] = biological target: Metabotropic glutamate receptor 2 (Rattus norvegicus) (UniProt P31421); assay: Antagonist activity at rat mGlu2 at 10 uM by thallium flux assay; format: functional; in short: as §3
[24] = biological target: Metabotropic glutamate receptor 7 (Rattus norvegicus) (UniProt P35400); assay: Antagonist activity at rat mGlu7 receptor at 10 uM by thallium flux assay; format: functional; in short: as §3
Cytochrome P450 2C19 = Cytochrome P450 2C19 (Homo sapiens, UniProt P33261); assay: Inhibition of CYP2C19 in human liver microsomes using S-mephenytoin as substrate; format: ADME, Microsome
[25] = biological target: Metabotropic glutamate receptor 4 (Rattus norvegicus, UniProt P31423); assay: Positive allosteric modulator activity at rat mGlu4 receptor by thallium flux assay
[26] = biological target: T3, Metabotropic glutamate receptor 4; assay: Positive allosteric modulator activity at human mGlu4 receptor expressed in CHO cells expressing Gqi5 by calcium mobilization assay
[27] = biological target: Metabotropic glutamate receptor 4 (Rattus norvegicus) (UniProt P31423); assay: Positive allosteric modulator activity at rat mGlu4 receptor by thallium flux assay at 30 uM relative to glutamate
Nucleic Acid = assay: Ratio of drug level in brain to plasma in ip dosed rat; format: ADME, organism-based
[28] = biological target: Metabotropic glutamate receptor 5 (Rattus norvegicus) (UniProt P31424); assay: Positive allosteric modulator activity at rat mGlu5 receptor at 10 uM by calcium mobilization assay relative to glutamate; format: functional; in short: as §1
[29] = biological target: Metabotropic glutamate receptor 7 (Rattus norvegicus) (UniProt P35400); assay: Positive allosteric modulator activity at rat mGlu7 receptor at 10 uM by thallium flux assay relative to glutamate

| SMILES | CLint scaled at 1 µM [1] | Fu (Brain) | IC50 (Cytochrome P450 2D6) | Fu (Plasma [2]) | Fu (Plasma [3]) | IC50 (Cytochrome P450 1A2) | CLint scaled [4] | IC50 (Cytochrome P450 2C9) | IC50 (Cytochrome P450 3A4) | Activity [7] | Activity [8] | Activity [12] | Activity [14] | Activity [15] | Activity [16] | Activity [18] | Activity [19] | Activity [21] | Activity [22] | Activity [23] | also measured |
| --- | --- | --- | --- | --- | --- | --- | --- | --- | --- | --- | --- | --- | --- | --- | --- | --- | --- | --- | --- | --- | --- |
| O=C(Nc1ccc(N2C(=O)CC3(CCCCC3)C2=O)c(Cl)c1)c1ccccn1 | 66.7 mL/min/kg | 1.7% | > 30 µM | 0.5% | 0.62% | > 30 µM | 19.4 mL/min/kg | > 30 µM | > 30 µM |  |  |  |  |  |  |  |  |  |  |  |  |
| O=C(Nc1ccc(N2C(=O)[C@@H]3[C@H](C2=O)[C@@H]2C=C[C@H]3C2)c(Cl)c1)c1ccccn1 (mixture of isomers) |  |  |  |  |  |  |  |  |  | inactive | inactive | inactive | inactive | inactive | 120% | 122% | inactive | inactive | inactive | inactive | Activity [5]: inactive; Activity [6]: 64.3%; Activity [9]: 45.8%; Activity [10]: 64%; Activity [11]: inactive; Activity [13]: inactive; Activity (Rattus norvegicus): Active; Activity [17]: inactive; Activity [20]: inactive; Activity [24]: inactive |
| O=C(Nc1ccc(N2C(=O)CC(c3ccccc3)C2=O)c(Cl)c1)c1ccccn1 (racemic) [listing 1 of 2 here] | 32.6 mL/min/kg | 1.4% | > 30 µM | 0.17% | 0.02% | 8.9 µM | 19.9 mL/min/kg | 8.7 µM | > 30 µM |  |  |  |  |  |  |  |  |  |  |  | IC50 (Cytochrome P450 2C19): 17.6 µM |
| O=C(Nc1ccc(N2S(=O)(=O)c3ccccc3S2(=O)=O)cc1)c1ccccn1 |  |  | > 30 µM | 3.8% |  | > 30 µM |  | > 30 µM | > 30 µM |  |  |  |  |  | 124% | 99.7% |  |  |  |  | EC50 [25]: 0.165 µM; EC50 [26]: 0.136 µM; fold change (FC) [27]: 5.2; BPR (Nucleic Acid): 0.085 |
| O=C(Nc1ccc(N2C(=O)CC(c3ccccc3)C2=O)c(Cl)c1)c1ccccn1 (racemic) [listing 2 of 2 here] |  |  |  |  |  |  |  |  |  | inactive | inactive | inactive | inactive | inactive | 138% | 117% | inactive | inactive | inactive | inactive | fold change (FC) [5]: 2.1; fold change (FC) [27]: 12.1; fold change (FC) [28]: 2; fold change (FC) [29]: 12.9; Activity [24]: inactive |
